Laboratory results from ChEMBL document CHEMBL1124479, “N-[(arylmethoxy)phenyl] and N-[(arylmethoxy)naphthyl] sulfonamides: potent orally active leukotriene D4 antagonists of novel structure” (J Med Chem, 1989).
Blank lines part the entries; values can stand above or below the compound they belong to.

Columns and labels:
Cavia porcellus [1] = test: Inhibitory dose of the intraduodenally administered compound (10 min before giving agonist) that produced a 50% inhibition of ovalbumin induced bronchoconstriction in guinea pigs; type: functional; settings: intraduodenal, read-out: ID50 (the source's name)
In short: (§1)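 Guinea pigs, intraduodenal dosing, with LTD4 or ovalbumin challenge. ID50 is the dose of antagonist giving 50% inhibition of the induced bronchoconstriction.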

Cavia porcellus [2] = test: Inhibitory dose of the intragastrically administered compound (120 min before giving agonist) that produced a 50% inhibition of leukotriene D4 induced bronchoconstriction in guinea pigs; type: functional; settings: po, read-out: ID50 (the source's name)
In short: (§2)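 Guinea pigs, awake, dosed intragastrically 120 min before agonist challenge (95 min before anesthetic). The LTD4 challenge was given intravenously; ovalbumin served as antigen. ID50 is the dose giving 50% inhibition of LTD4- or ovalbumin-induced bronchoconstriction.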

Cavia porcellus [3] = test: Inhibitory dose of the intragastrically administered compound (120 min before giving agonist) that produced a 50% inhibition of ovalbumin induced bronchoconstriction in guinea pigs; type: functional; settings: po, read-out: ID50 (the source's name); in short: as §2
Cavia porcellus [4] = test: Relative inhibitor potency of the intraduodenally administered compound with Wy-48,252 against leukotrien D4 induced bronchoconstriction in guinea pigs; type: functional
Cavia porcellus [5] = test: Relative inhibitor potency of the intraduodenally administered compound with Wy-48,252 against ovalbumin induced bronchoconstriction in guinea pigs; type: functional
Cavia porcellus [6] = test: Relative inhibitor potency of the intragastrically administered compound with Wy-48,252 against leukotriene D4 induced bronchoconstriction in guinea pigs; type: functional
In short: (§3)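 Intragastric dosing of awake guinea pigs 120 min before agonist (95 min before anesthetic), with LTD4 or ovalbumin challenge.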

Cavia porcellus [7] = test: Inhibitory dose of the intraduodenally administered compound (10 min before giving agonist) that produced a 50% inhibition of leukotriene D4 induced bronchoconstriction in guinea pigs; type: functional; settings: intraduodenal, read-out: ID50 (the source's name); in short: as §1
Cavia porcellus [8] = test: Relative inhibitor potency of the intragastrically administered compound with Wy-48,252 against ovalbumin induced bronchoconstriction in guinea pigs; type: functional; in short: as §3
Cavia porcellus [9] = test: Inhibition of Leukotriene D4 induced bronchoconstriction when compound was administered perorally at a dose of 25 mg/kg in guinea pig; type: functional; settings: route oral
In short: (§4)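 Single-dose screen in guinea pigs, with n animals per group. Significance versus control used a two-tailed Student's t test (p < 0.05), or one-way ANOVA with contrasts based on each treatment's difference from its own control mean.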

Cavia porcellus [10] = test: Inhibition of ovalbumin-induced bronchoconstriction when compound was administered intraduodenally at a dose of 25 mg/kg in guinea pig; type: functional; settings: route intraduodenal; in short: as §4
Cavia porcellus [11] = test: Inhibition of ovalbumin-induced bronchoconstriction when compound was administered perorally at a dose of 25 mg/kg in guinea pig; type: functional; settings: route oral; in short: as §4
[12] = biological target: T1, Polyunsaturated fatty acid 5-lipoxygenase (Rattus norvegicus, UniProt P12527); test: Inhibitory concentration to inhibit 5-lipoxygenase in the rat
T1 sequence (P12527 whole entry): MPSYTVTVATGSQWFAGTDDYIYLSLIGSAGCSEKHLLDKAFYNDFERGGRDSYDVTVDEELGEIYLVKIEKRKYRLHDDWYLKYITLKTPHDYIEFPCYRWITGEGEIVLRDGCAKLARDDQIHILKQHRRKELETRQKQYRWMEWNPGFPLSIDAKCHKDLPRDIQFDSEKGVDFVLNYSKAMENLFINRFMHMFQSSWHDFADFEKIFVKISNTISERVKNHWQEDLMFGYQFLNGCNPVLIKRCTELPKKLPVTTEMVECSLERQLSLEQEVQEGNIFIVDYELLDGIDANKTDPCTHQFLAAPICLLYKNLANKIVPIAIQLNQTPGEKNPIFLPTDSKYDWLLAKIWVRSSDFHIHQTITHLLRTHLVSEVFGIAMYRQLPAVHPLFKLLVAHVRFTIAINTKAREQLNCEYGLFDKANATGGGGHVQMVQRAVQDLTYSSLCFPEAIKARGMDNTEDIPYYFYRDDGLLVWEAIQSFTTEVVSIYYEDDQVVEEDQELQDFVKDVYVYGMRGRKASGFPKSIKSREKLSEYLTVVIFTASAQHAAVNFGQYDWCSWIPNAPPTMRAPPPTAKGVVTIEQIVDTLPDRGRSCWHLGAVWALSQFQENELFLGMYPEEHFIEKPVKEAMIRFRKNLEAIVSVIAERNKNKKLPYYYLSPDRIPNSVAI
In short: (§5)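 Rat PMN assay, measuring 5-lipoxygenase and cyclooxygenase activity. IC50 values are in μM.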

[13] = Disassociation constant was determined; type: ADME
In short: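 Isolated guinea pig trachea, pretreated with indomethacin and L-cysteine, contracted with LTD4. Antagonism was expressed as a pKB value.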

Cavia porcellus [14] = test: Inhibition of ovalbumin-induced bronchoconstriction when compound was administered intraduodenally at a dose of 50 mg/kg in guinea pig; type: functional; settings: route intraduodenal; in short: as §4
Cavia porcellus [15] = test: Inhibitory dose of the intraduodenally administered compound (10 min before giving agonist)that produced a 50% inhibition of ovalbumin induced bronchoconstriction in guinea pigs; type: functional; settings: intraduodenal, read-out: ID50 (the source's name); in short: as §1
Cavia porcellus [16] = test: Relative inhibitor potency of the intraduodenally administered compound with Wy-48,252 against lovalbumininduced bronchoconstriction in guinea pigs; type: functional
Cavia porcellus [17] = test: Inhibitory dose of intraduodenally administered compound (10 min before giving agonist) that produced a 50% inhibition of leukotriene D4 induced bronchoconstriction in guinea pig; type: functional; settings: intraduodenal, read-out: ID50 (the source's name); in short: as §1
Cavia porcellus [18] = test: Inhibition of ovalbumin-induced bronchoconstriction when compound was administered perorally at a dose of 50 mg/kg in guinea pig; type: functional; settings: route oral; in short: as §4
Mus musculus = test: Percent inhibition of TPA-induced inflammation at 1 mg/ear in the mouse ear edema; type: functional
Cyclooxygenase = biological target: T2, Cyclooxygenase (Rattus norvegicus, UniProt P35355+Q63921); test: Inhibitory concentration to inhibit Prostaglandin G/H synthase in the rat; type: protein assay; in short: as §5
T2 sequence (P35355 whole entry): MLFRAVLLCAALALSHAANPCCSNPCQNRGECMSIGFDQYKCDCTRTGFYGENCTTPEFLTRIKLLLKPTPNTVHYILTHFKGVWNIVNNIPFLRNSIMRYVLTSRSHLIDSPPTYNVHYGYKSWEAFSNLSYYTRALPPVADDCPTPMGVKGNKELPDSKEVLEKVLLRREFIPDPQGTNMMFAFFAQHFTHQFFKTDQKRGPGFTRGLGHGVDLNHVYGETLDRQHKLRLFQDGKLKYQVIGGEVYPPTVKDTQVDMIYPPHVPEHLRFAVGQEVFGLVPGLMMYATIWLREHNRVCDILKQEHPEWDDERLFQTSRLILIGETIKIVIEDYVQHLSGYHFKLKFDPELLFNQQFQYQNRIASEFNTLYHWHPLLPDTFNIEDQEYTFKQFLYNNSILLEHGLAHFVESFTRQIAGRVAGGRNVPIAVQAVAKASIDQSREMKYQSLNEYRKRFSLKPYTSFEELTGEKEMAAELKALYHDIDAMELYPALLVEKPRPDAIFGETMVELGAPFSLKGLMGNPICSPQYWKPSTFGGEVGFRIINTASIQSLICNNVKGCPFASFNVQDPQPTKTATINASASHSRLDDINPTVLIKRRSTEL
T2 sequence (Q63921 whole entry): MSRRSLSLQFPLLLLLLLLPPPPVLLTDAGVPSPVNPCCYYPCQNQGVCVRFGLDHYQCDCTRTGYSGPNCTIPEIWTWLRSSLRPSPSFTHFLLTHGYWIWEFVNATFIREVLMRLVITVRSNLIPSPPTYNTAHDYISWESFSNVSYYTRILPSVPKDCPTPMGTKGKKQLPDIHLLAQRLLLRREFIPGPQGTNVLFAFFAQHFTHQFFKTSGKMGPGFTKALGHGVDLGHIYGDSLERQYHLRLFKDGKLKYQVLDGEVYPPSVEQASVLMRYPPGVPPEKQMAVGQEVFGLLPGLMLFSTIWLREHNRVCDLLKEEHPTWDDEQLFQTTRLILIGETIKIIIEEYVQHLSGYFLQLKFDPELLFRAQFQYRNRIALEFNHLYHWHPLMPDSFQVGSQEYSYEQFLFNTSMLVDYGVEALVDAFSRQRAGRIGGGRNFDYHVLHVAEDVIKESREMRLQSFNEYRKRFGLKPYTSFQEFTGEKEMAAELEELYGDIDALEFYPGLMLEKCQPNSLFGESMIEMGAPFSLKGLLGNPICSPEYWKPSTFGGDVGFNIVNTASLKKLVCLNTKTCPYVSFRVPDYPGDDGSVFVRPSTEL

Rattus norvegicus = test: Percent inhibition of compound (50 mg/kg) in the rat carrageenan paw edema assay; type: functional
In short: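 Rat carrageenan paw edema, with compound given intragastrically. Read-out is percent inhibition of edema.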

Cavia porcellus [19] = test: Inhibition of Leukotriene D4 induced bronchoconstriction in guinea pig by 50 mg/kg i.d.; settings: at 50 mg/kg

Compound: CCCc1c(OCCCCc2nnn[nH]2)ccc(C(C)=O)c1O [TOMELUKAST]
ED50 (Cavia porcellus [1]): 19 mg/kg
ED50 (Cavia porcellus [2]): 32 mg/kg
ED50 (Cavia porcellus [3]): 38 mg/kg
Relative inhibitor potency (Cavia porcellus [4]): 1
Relative inhibitor potency (Cavia porcellus [5]): 1
Relative inhibitor potency (Cavia porcellus [6]): 1
ED50 (Cavia porcellus [7]): 6 mg/kg
Relative inhibitor potency (Cavia porcellus [8]): 1

Compound: O=S(=O)(Nc1cccc(OCc2ncc3ccccc3n2)c1)C(F)(F)F
inhibition in vivo at 25 mg/kg (Cavia porcellus [9]): 97%
inhibition in vivo at 25 mg/kg (Cavia porcellus [10]): 78%
inhibition in vivo at 25 mg/kg (Cavia porcellus [11]): 23%

IC50 [12]: 230 nM
pKB [13]: 7.04
IC50 (Cyclooxygenase): 11900 nM
inhibition (Cavia porcellus [19]): 99%
Compound: O=S(=O)(Nc1ccc2ccc(OCc3ccc4ccccc4n3)cc2c1)C(F)(F)F
inhibition in vivo at 50 mg/kg (Cavia porcellus [14]): 86%
ED50 (Cavia porcellus [15]): 0.46 mg/kg
ED50 (Cavia porcellus [2]): 0.25 mg/kg
ED50 (Cavia porcellus [3]): 6.1 mg/kg
Relative inhibitor potency (Cavia porcellus [4]): 4
Relative inhibitor potency (Cavia porcellus [16]): 41
Relative inhibitor potency (Cavia porcellus [6]): 128
ED50 (Cavia porcellus [17]): 1.4 mg/kg
Relative inhibitor potency (Cavia porcellus [8]): 6
inhibition in vivo at 50 mg/kg (Cavia porcellus [18]): 83%
Inhibition (Mus musculus): 34%
Inhibition (Rattus norvegicus): 63%
